Laboratory results reported in ChEMBL document CHEMBL4354811, “Discovery of Novel Aryl Carboxamide Derivatives as Hypoxia-Inducible Factor 1α Signaling Inhibitors with Potent Activities of Anticancer Metastasis” (J Med Chem, 2019).
Calls of active or inactive are those of the source. The rule behind the calls is not given here.

What was measured:
[1] = target: Hypoxia-inducible factor 1-alpha (Homo sapiens) (UniProt Q16665); experiment: Inhibition of HIF1alpha transcriptional activity in hypoxia-induced human HCCLM3 cells co-transfected with luciferase reporter plasmid containing five copies of HREs and pRL-SV40 plasmid encoding Renilla luciferase at 10 uM incubated with compound under normoxia for 1 hr followed by hypoxia induction and measured after 24 hrs by HRE-dependent dual luciferase reporter gene assay relative to control
Sequence of Hypoxia-inducible factor 1-alpha (Homo sapiens) (Q16665 whole entry, looked up): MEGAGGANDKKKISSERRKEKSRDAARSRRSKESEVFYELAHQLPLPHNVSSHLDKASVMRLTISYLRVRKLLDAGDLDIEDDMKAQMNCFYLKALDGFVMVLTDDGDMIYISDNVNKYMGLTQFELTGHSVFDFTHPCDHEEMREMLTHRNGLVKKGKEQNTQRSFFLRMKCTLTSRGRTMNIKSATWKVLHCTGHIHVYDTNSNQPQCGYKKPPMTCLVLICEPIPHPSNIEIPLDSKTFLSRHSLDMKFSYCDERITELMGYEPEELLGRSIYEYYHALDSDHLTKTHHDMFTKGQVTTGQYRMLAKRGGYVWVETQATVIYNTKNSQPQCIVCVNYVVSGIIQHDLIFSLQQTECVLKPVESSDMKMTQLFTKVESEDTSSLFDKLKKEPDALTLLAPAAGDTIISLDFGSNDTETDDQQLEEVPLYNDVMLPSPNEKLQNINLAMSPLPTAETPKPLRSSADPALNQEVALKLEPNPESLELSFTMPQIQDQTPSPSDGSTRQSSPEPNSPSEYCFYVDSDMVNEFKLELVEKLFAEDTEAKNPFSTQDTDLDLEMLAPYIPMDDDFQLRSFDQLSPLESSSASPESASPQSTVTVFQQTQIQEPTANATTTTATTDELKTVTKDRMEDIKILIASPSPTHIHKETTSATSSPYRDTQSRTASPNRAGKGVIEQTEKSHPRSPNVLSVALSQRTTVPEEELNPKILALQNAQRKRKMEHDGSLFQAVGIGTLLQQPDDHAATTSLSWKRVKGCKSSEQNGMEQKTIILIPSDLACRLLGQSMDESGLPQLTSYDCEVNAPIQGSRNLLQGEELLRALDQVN
Outline: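 LM3 cells co-transfected with firefly luciferase reporter carrying five HRE copies plus pRL-SV40 Renilla plasmid; after transfection treated and kept under hypoxia; firefly luminescence normalized to Renilla. Single-point inhibition rate at 10 μM; IC50 for selected compounds.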

HCCLM3 = experiment: Inhibition of HIF1alpha accumulation in hypoxia-induced human HCCLM3 cells at 10 uM incubated with compound under normoxia for 1 hr followed by hypoxia induction and measured after 24 hrs by Western blot analysis; type: functional, cell-based
Outline: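 LM3 cells treated at 10 μM under hypoxia; HIF-1α protein by western blot, LW6 as reference.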

[2] = Cytotoxicity against human HCCLM3 cells assessed as reduction in cell viability incubated for 48 hrs by MTT assay; type: cell-based
Danio rerio = species on record: Danio rerio; experiment: Antiangiogenic activity in […]/EGFP transgenic zebrafish embryo assessed as destruction of subintestinal vessel at 0.5 uM incubated for 24 hrs by confocal microscopic method; type: functional, organism-based
Outline: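 Transgenic zebrafish with GFP-labeled vascular endothelium; embryos selected, […], exposed 24 h to 0.5 or 1 μM (DMSO vehicle, n = 10; apatinib 0.5 μM reference); SIVs imaged by confocal microscopy and counted per field; means ± SD, three independent experiments.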

Row | inhibition [1] | SMILES | further results
1 | 36.9% | O=C(NCCc1ccncc1)c1nc(-c2ccccc2)no1 | 
2 | 33.9% | O=C(NCCc1ccncc1)c1csc(-c2cccnc2)n1 | 
3 | 45.6% | COc1ccc(-c2ccc(C(=O)NCCc3ccccc3F)nc2)cc1 | 
4 | 73.5% | COC(=O)c1ccc(O)c(NC(=O)COc2ccc(C34CC5CC(CC(C5)C3)C4)cc2)c1 | HIF-1α accumulation inhibition (qualitative) (HCCLM3): Active; CC50 at 48 h [2]: > 50 µM
5 | 43.7% | O=C(NCCc1ccccn1)c1ccc(-c2ccccc2)cn1 | 
6 |  | N#CC1(c2ccc(NC(=O)c3cccnc3NCc3ccncc3)cc2)CCCC1 | Activity (Danio rerio): Active
7 | 2.4% | Cc1nc(C(=O)NCCc2cccnc2)cs1 | 
8 | 38.7% | O=C(NCCc1ccncc1)c1coc(-c2ccccc2)n1 | 
9 | 31.3% | Cc1nc(C(=O)NCCc2ccncc2)cs1 | 
10 | 36.9% | O=C(NCCc1ccc(O)cc1)c1ccc(-c2ccccc2)cn1 | 
11 | 73.4% | O=C(NCCc1ccccc1F)c1ccc(-c2ccoc2)cn1 | HIF-1α accumulation inhibition (qualitative) (HCCLM3): Active; CC50 at 48 h [2]: > 50 µM
12 | 3.1% | Cc1nc(C(=O)NCc2ccccc2)cs1 | 
13 | 91.4% | O=C(NCCc1ccccc1F)c1ccc(-c2ccccc2)cn1 | CC50 at 48 h [2]: > 50 µM
14 | 57.2% | O=C(NCCc1ccccc1F)c1ccc(-c2ccco2)cn1 | 
15 | 44.1% | O=C(NCCc1ccccc1Cl)c1nc(-c2ccccc2)no1 | 
16 | 43.6% | O=C(NCCc1ccccc1F)c1ccc(-c2ccccc2O)cn1 | 
17 | 13.1% | N#Cc1ccc(-c2ccc(C(=O)NCCc3ccccc3F)nc2)cc1 | 
18 | 64.6% | O=C(NCCc1cccc(Cl)c1)c1ccc(-c2ccccc2)cn1 | CC50 at 48 h [2]: > 50 µM
19 | 1.2% | Cc1nc(C(=O)NCCc2cccc(Cl)c2)cs1 | 
20 | 31.8% | Cc1ccc(CCNC(=O)c2ccc(-c3ccccc3)cn2)cc1 | 
21 | 48.7% | O=C(NCCc1ccncc1)c1csc(-c2ccccc2)n1 | 
22 | 46.1% | O=C(NCCc1ccc(F)cc1)c1ccc(-c2ccccc2)cn1 | 
23 | 51.4% | O=C(NCCc1ccccc1Cl)c1coc(-c2ccccc2)n1 | 
24 | 40.5% | O=C(NCCc1ccccc1Cl)c1noc(-c2ccccc2)n1 | 

Row | inhibition [1] | SMILES | further results
25 | 68.4% | O=C(NCCc1ccccc1Cl)c1ccc(-c2ccccc2)cn1 | CC50 at 48 h [2]: > 50 µM
26 | 62.7% | N#Cc1ccccc1-c1ccc(C(=O)NCCc2ccccc2F)nc1 | CC50 at 48 h [2]: > 50 µM
27 | 6.5% | Cc1nc(C(=O)NCCCc2ccccc2)cs1 | 
28 | 41.8% | O=C(NCCc1ccccc1Cl)c1nnc(-c2ccccc2)o1 | 
29 | 54.1% | O=C(NCCc1ccccc1Cl)c1csc(-c2ccccc2)n1 | 
30 | 52.3% | O=C(NCCc1ccccc1Cl)c1ncc(-c2ccccc2)o1 | 
31 | 21.6% | O=C(NCCc1ccccc1Cl)c1csc(-c2cccnc2)n1 | 
32 | 19.9% | O=C(NCCc1ccncc1)c1csc(-c2ccncc2)n1 | 
33 | 53.8% | COc1cccc(-c2ccc(C(=O)NCCc3ccccc3F)nc2)c1 | 
34 | 58.2% | O=C(NCCc1ccc(Cl)cc1)c1ccc(-c2ccccc2)cn1 | 
35 | 3.1% | Cc1ccc(C(=O)NCCc2ccncc2)cc1 | 
36 | 21.2% | Cc1nc(C(=O)NCCc2ccccc2)cs1 | HIF-1α accumulation inhibition (qualitative) (HCCLM3): Active
37 | 61.5% | O=C(NCCc1ccncc1)c1nccc(-c2ccccc2)n1 | CC50 at 48 h [2]: > 50 µM
38 | 0.3% | O=C(NCCc1ccccc1F)c1ccc(-c2cccc(O)c2)cn1 | 
39 | 55.3% | O=C(NCCc1ccccc1F)c1ccc(-c2cccc(F)c2)cn1 | 
40 | 53.5% | O=C(NCCc1ccncc1)c1ncc(-c2ccccc2)o1 | 
41 | 83.8% | O=C(NCCc1ccccc1F)c1ccc(-c2ccccc2F)cn1 | CC50 at 48 h [2]: > 50 µM
42 | 29.5% | O=C(NCCc1ccccc1F)c1ccc(-c2cn[nH]c2)cn1 | HIF-1α accumulation inhibition (qualitative) (HCCLM3): Active
43 | 40.2% | O=C(NCCc1ccc([N+](=O)[O-])cc1)c1ccc(-c2ccccc2)cn1 | 
44 | 36.4% | Cc1cccc(C(=O)NCCc2ccncc2)n1 | 
45 | 67.3% | O=C(NCCc1ccncc1)c1nnc(-c2ccccc2)o1 | CC50 at 48 h [2]: > 50 µM
46 | 58.7% | O=C(NCCc1cccc(F)c1)c1ccc(-c2ccccc2)cn1 | 
47 | 82.2% | O=C(NCCc1ccccc1)c1ccc(-c2ccccc2)cn1 | CC50 at 48 h [2]: > 50 µM
48 | 42% | O=C(NCCc1ccncc1)c1ccc(-c2ccccc2)cc1 | 

Row | inhibition [1] | SMILES | further results
49 | 45.3% | Cc1ccc(C(=O)NCCc2ccccc2Cl)cc1 | 
50 | 33.2% | O=C(NCCc1ccccc1F)c1ccc(-c2ccc(O)cc2)cn1 | 
51 | 37.3% | Cc1cccc(C(=O)NCCc2ccccc2Cl)n1 | 
52 | 80% | O=C(NCCc1ccccc1F)c1ccc(-c2cccs2)cn1 | CC50 at 48 h [2]: > 50 µM
53 | 41.2% | O=C(NCCc1ccccc1F)c1ccc(-c2ccc(F)cc2)cn1 | 
54 | 88.2% | O=C(NCCc1ccccc1F)c1ccc(-c2ccsc2)cn1 | CC50 at 48 h [2]: > 50 µM
55 | 56.7% | O=C(NCCc1ccccc1Cl)c1cc(-c2ccccc2)ncn1 | 
56 | 17.4% | Cc1ccc(C(=O)NCCc2ccccc2Cl)o1 | 
57 | 5.1% | Cc1nc(C(=O)NCCc2ccccn2)cs1 | 
58 | 45.1% | O=C(NCCc1ccccc1Cl)c1ccc(-c2ccccc2)nc1 | 
59 | 60.7% | O=C(NCCc1ccncc1)c1ccc(-c2ccccc2)cn1 | CC50 at 48 h [2]: > 50 µM
60 | 77.2% | O=C(NCCc1ccccc1Cl)c1ccc(-c2ccccc2)cc1 | CC50 at 48 h [2]: > 50 µM
61 | 18.4% | O=C(NCCc1ccccc1Cl)c1csc(-c2ccncc2)n1 | 
62 | 12.8% | Cc1ccc(C(=O)NCCc2ccncc2)o1 | 
63 | 57.5% | O=C(NCCc1ccccc1F)c1ccc(-c2ccncc2)cn1 | 
64 | 42.7% | Cc1nc(C(=O)NCCc2ccccc2Cl)cs1 | 
65 | 44.5% | O=C(NCCc1cccnc1)c1ccc(-c2ccccc2)cn1 | 
66 | 0.6% | Cc1nc(C(=O)NCCc2ccc(Cl)cc2)cs1 | 
67 | 60.2% | Nc1ccc(CCNC(=O)c2ccc(-c3ccccc3)cn2)cc1 | CC50 at 48 h [2]: > 50 µM
68 | 47.4% | O=C(NCCc1ccncc1)c1ccc(-c2ccccc2)nc1 | 
69 | 44.5% | N#Cc1cccc(-c2ccc(C(=O)NCCc3ccccc3F)nc2)c1 | 
70 | 49.7% | O=C(NCCc1ccncc1)c1noc(-c2ccccc2)n1 | 
